{"data": "Measured values pooled from the literature", "target": "Tyrosine-protein kinase Srms (SRMS, Homo sapiens, UniProt Q9H3Y6)", "note": "Each line is one published result; the experiments were not run side by side."}
{"SMILES": "COc1ccnn2ncc(-c3ccnc(N(C)C)n3)c12", "observed": "binding", "tested at": "1 µM", "remaining binding": "78%"}
{"SMILES": "O=C(N1CCS(=O)(=O)CC1)N1C[C@H](c2ccc(OC(F)(F)F)cc2)C[C@H](c2nc(C3CC3)no2)C1", "observed": "cell-free assay", "method": "competition with immobilised ligand", "tested at": "1 µM", "remaining binding": "100%"}
{"SMILES": "CN(CCCC(F)(F)F)c1nccc(-c2cnn3ncccc23)n1", "observed": "binding", "tested at": "1 µM", "remaining binding": "100%"}
{"SMILES": "CS(=O)(=O)NCC[C@H](NC(=O)c1cncc2c1cnn2-c1ccc(F)cc1)c1ccnc(S(C)(=O)=O)c1", "observed": "cell-free assay", "method": "competition with immobilised ligand", "tested at": "1 µM", "remaining binding": "83%"}
{"SMILES": "CCN1CCN(Cc2ccc(C(=O)Nc3ccc(C)c(Oc4ccc5c(c4)CC(=O)N5)c3)cc2C(F)(F)F)CC1", "observed": "binding", "method": "competition with immobilised ligand", "tested at": "1 µM", "remaining binding": "100%"}
{"SMILES": "Cc1cnc(Nc2ccc(C(=O)N3CCC(N4CCCC4)CC3)cc2)nc1-c1cc2ccccc2s1", "observed": "binding", "method": "competition with immobilised ligand", "tested at": "1 µM", "remaining binding": "68%"}
{"SMILES": "COc1ncc2cc3ccccc3nc2c1C#N", "observed": "cell-free assay", "method": "competition with immobilised ligand", "tested at": "5 µM", "remaining binding": "100%"}
{"SMILES": "CN(C)c1nccc(-c2cnc3ncccn23)n1", "observed": "binding", "tested at": "1 µM", "remaining binding": "63%"}
{"SMILES": "CC(C)(O)c1cncc(-c2nc3ccc(F)cc3n2C2CC2)c1", "observed": "cell-free assay", "method": "competition with immobilised ligand", "tested at": "1 µM", "remaining binding": "100%"}
{"SMILES": "O=C(NCCCN1CCOCC1)c1ccc(Nc2nccc(-c3cc4ccccc4s3)n2)cc1", "observed": "binding", "method": "competition with immobilised ligand", "tested at": "1 µM", "remaining binding": "100%"}
{"SMILES": "COc1cc(-c2cn(C3CCc4ccccc4N(CC(F)(F)F)C3=O)nn2)ccc1-n1ccc(C)n1 (stereo not shown)", "observed": "cell-free assay", "method": "competition with immobilised ligand", "tested at": "1 µM", "remaining binding": "84%"}
{"SMILES": "COc1cnc(Nc2cccc(S(N)(=O)=O)c2)nc1N1CCN(c2ccccc2)CC1", "observed": "binding", "method": "competition with immobilised ligand", "tested at": "1 µM", "remaining binding": "83%"}
{"SMILES": "C[C@H]1CCN(c2nccc(-c3cnn4ncccc34)n2)C1", "observed": "binding", "tested at": "1 µM", "remaining binding": "71%"}
{"SMILES": "CN([C@@H]1CCc2c(CC(=O)O)c3ccccc3n2C1)S(=O)(=O)c1ccc(F)cc1", "observed": "cell-free assay", "method": "competition with immobilised ligand", "tested at": "1 µM", "remaining binding": "81%"}
{"SMILES": "CNC(=O)[C@@H]1CC[C@@H](n2c(-c3ccc4cnccc4c3)nc3ccc(C(=O)NCc4cccc(C(N)=O)c4)cc32)C1", "observed": "binding", "method": "competition with immobilised ligand", "tested at": "1 µM", "remaining binding": "97%"}
{"SMILES": "CCCOc1ccc([C@@H]2[C@@H](C(=O)O)[C@H](c3ccc4c(c3)OCO4)CN2CC(=O)Nc2c(CC)cccc2CC)cc1", "observed": "cell-free assay", "method": "competition with immobilised ligand", "tested at": "1 µM", "remaining binding": "90%"}
{"SMILES": "N[C@@H]1CCN(c2nccc(-c3cnn4ncccc34)n2)C1", "observed": "binding", "tested at": "1 µM", "remaining binding": "100%"}
{"SMILES": "O=C(c1ccc(Nc2ncc(Cl)c(-c3ccc(Cl)s3)n2)cc1)N1CCC(N2CCCC2)CC1", "observed": "binding", "method": "competition with immobilised ligand", "tested at": "1 µM", "remaining binding": "98%"}
{"SMILES": "O=C(NCC1CCOCC1)c1n[nH]cc1NC(=O)c1c(F)cccc1F", "observed": "binding", "method": "competition with immobilised ligand", "tested at": "1 µM", "remaining binding": "100%"}
{"SMILES": "N#CC1(c2ccccn2)CCN(Cc2cc(C(=O)N3CCCC3)c(=O)n3ccccc23)CC1", "observed": "cell-free assay", "method": "competition with immobilised ligand", "tested at": "1 µM", "remaining binding": "100%"}
{"SMILES": "Cc1cnn2ncc(-c3ccnc(N(C)C)n3)c2c1", "observed": "binding", "tested at": "1 µM", "remaining binding": "100%"}
{"SMILES": "Nc1ncc2c(n1)-c1c([nH]c3ccc(C#CC4CC4)cc13)CCCC2", "observed": "binding", "method": "competition with immobilised ligand", "tested at": "1 µM", "remaining binding": "92%"}
